Test results from ChEMBL document CHEMBL5724801, “EUbOPEN Chemogenomics Library - Multiplex” (2024).
Several values for one entry are separate records, joined by “and”; a condition that tells them apart may be missing. Equal values may be shown once.

System: U2OS
Assay: Multiplex assay against U2OS
Type: toxicity, cell-based
Settings: human
Outline: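 Imaging took place on a CQ1 microscope at 37°C and 5% CO2 once compound had been added to live cells stained at seeding with Hoechst33342, BioTracker Green Microtubule Cytoskeleton Dye, MitoTracker Red and Annexin V Alexa Fluor 680. CellPathfinder machine-learning gating classed cells as Hoechst high-intensity objects or normal cells, classed normal cells as having healthy, pyknosed or fragmented nuclei, and classed pyknosed cells as mitotic or apoptotic. Tubulin, mitochondrial-mass and membrane-permeability phenotypes are per cents of the healthy-nucleus cells.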

[1] = 12 h, 1 µM, compound concentration 1 uM
[2] = 12 h, 10 µM, compound concentration 10 uM
[3] = 24 h, 1 µM, compound concentration 1 uM
[4] = 24 h, 10 µM, compound concentration 10 uM
[5] = 48 h, 1 µM, compound concentration 1 uM
[6] = 48 h, 10 µM, compound concentration 10 uM

Cl.Cl.N#Cc1ccc(O[C@@H]2c3ccccc3C[C@H]2N2CCC[C@@H](N)C2)c(Cl)c1
Population Apoptotic (%) [1]: 27.27% and 23.68% | Population Fragmented Nuclei (%) [1]: 3.65% and 1.32% | Population Healthy Nuclei (%) [1]: 79.64% and 73.51% | Population Hoechst High Intensity Objects (%) [1]: 0% | Population Membrane Permeable-Phenotype (%) [1]: 24.05% and 54.05% | Population Mitotic Cells (%) [1]: 72.73% and 76.32% | Population Normal (%) [1]: 100% | Population Pyknosed Nuclei (%) [1]: 16.72% and 25.17% | Population Tubulin-Different-Phenotype (%) [1]: 57.25% and 71.17% | Total Cell Count [1]: 329 and 151 | Population Apoptotic (%) [2]: 46.21% and 25.32% | Population Fragmented Nuclei (%) [2]: 4.14% and 2.88% | Population Healthy Nuclei (%) [2]: 56.8% and 40.29% | Population Hoechst High Intensity Objects (%) [2]: 0% | Population Membrane Permeable-Phenotype (%) [2]: 11.98% and 32.14% | Population Mitochondria Different-Phenotype (%) [2]: 63.54% and 89.29% | Population Mitotic Cells (%) [2]: 53.79% and 74.68% | Population Normal (%) [2]: 100% | Population Pyknosed Nuclei (%) [2]: 39.05% and 56.83% | Population Tubulin-Different-Phenotype (%) [2]: 88.02% and 89.29% | Total Cell Count [2]: 338 and 139 | Population Apoptotic (%) [3]: 47.5% and 39.47% | Population Fragmented Nuclei (%) [3]: 2.74% and 2.58% | Population Healthy Nuclei (%) [3]: 77.31% and 72.9% | Population Hoechst High Intensity Objects (%) [3]: 0% | Population Membrane Permeable-Phenotype (%) [3]: 19.35% and 35.4% | Population Mitotic Cells (%) [3]: 52.5% and 60.53% | Population Normal (%) [3]: 100% | Population Pyknosed Nuclei (%) [3]: 19.95% and 24.52% | Population Tubulin-Different-Phenotype (%) [3]: 32.58% and 69.03% | Total Cell Count [3]: 401 and 155 | Population Apoptotic (%) [4]: 64.9% and 68.09% | Population Fragmented Nuclei (%) [4]: 3.82% and 4.96% | Population Healthy Nuclei (%) [4]: 51.76% and 28.37% | Population Hoechst High Intensity Objects (%) [4]: 0% | Population Membrane Permeable-Phenotype (%) [4]: 9.09% and 12.5% | Population Mitochondria Different-Phenotype (%) [4]: 73.3% and 92.5% | Population Mitotic Cells (%) [4]: 35.1% and 31.91% | Population Normal (%) [4]: 100% | Population Pyknosed Nuclei (%) [4]: 44.41% and 66.67% | Population Tubulin-Different-Phenotype (%) [4]: 88.64% and 90% | Total Cell Count [4]: 340 and 141 | Population Apoptotic (%) [5]: 60.55% and 72.41% | Population Fragmented Nuclei (%) [5]: 2.44% and 3.43% | Population Healthy Nuclei (%) [5]: 79.8% and 63.43% | Population Hoechst High Intensity Objects (%) [5]: 0% | Population Mitotic Cells (%) [5]: 39.45% and 27.59% | Population Normal (%) [5]: 100% | Population Pyknosed Nuclei (%) [5]: 17.75% and 33.14% | Population Apoptotic (%) [6]: 73.29% and 91.21% | Population Fragmented Nuclei (%) [6]: 7.46% and 4.9% | Population Healthy Nuclei (%) [6]: 56.22% and 31.47% | Population Hoechst High Intensity Objects (%) [6]: 0% and 0.69% | Population Membrane Permeable-Phenotype (%) [6]: 5.75% and 15.56% | Population Mitochondria Different-Phenotype (%) [6]: 52.21% and 86.67% | Population Normal (%) [6]: 100% and 99.31% | Population Pyknosed Nuclei (%) [6]: 36.32% and 63.64% | Population Tubulin-Different-Phenotype (%) [6]: 66.37% and 84.44% | Total Cell Count [6]: 402 and 144

O=C1NCc2ccc3c(-c4cccc(Cl)c4)c[nH]c3c21
Population Apoptotic (%) [1]: 16.88% and 44.83% | Population Fragmented Nuclei (%) [1]: 2.23% and 1.96% | Population Healthy Nuclei (%) [1]: 76.32% and 79.08% | Population Hoechst High Intensity Objects (%) [1]: 0% | Population Membrane Permeable-Phenotype (%) [1]: 1.46% and 3.31% | Population Mitochondria Different-Phenotype (%) [1]: 0% and 8.26% | Population Mitotic Cells (%) [1]: 83.12% and 55.17% | Population Normal (%) [1]: 100% | Population Pyknosed Nuclei (%) [1]: 21.45% and 18.95% | Population Tubulin-Different-Phenotype (%) [1]: 1.46% and 2.48% | Total Cell Count [1]: 359 and 153 | Population Apoptotic (%) [2]: 31.03% and 23.81% | Population Fragmented Nuclei (%) [2]: 0.99% and 2.27% | Population Healthy Nuclei (%) [2]: 79.87% and 81.82% | Population Hoechst High Intensity Objects (%) [2]: 0% | Population Membrane Permeable-Phenotype (%) [2]: 2.89% and 3.7% | Population Mitochondria Different-Phenotype (%) [2]: 0% and 15.74% | Population Mitotic Cells (%) [2]: 68.97% and 76.19% | Population Normal (%) [2]: 100% | Population Pyknosed Nuclei (%) [2]: 19.14% and 15.91% | Population Tubulin-Different-Phenotype (%) [2]: 2.07% and 0.93% | Total Cell Count [2]: 303 and 132 | Population Apoptotic (%) [3]: 34.38% and 19.64% | Population Fragmented Nuclei (%) [3]: 3.92% and 1.72% | Population Healthy Nuclei (%) [3]: 66.59% and 66.09% | Population Hoechst High Intensity Objects (%) [3]: 0% and 0.57% | Population Membrane Permeable-Phenotype (%) [3]: 0.69% and 3.48% | Population Mitochondria Different-Phenotype (%) [3]: 0% and 8.7% | Population Mitotic Cells (%) [3]: 65.62% and 80.36% | Population Normal (%) [3]: 100% and 99.43% | Population Pyknosed Nuclei (%) [3]: 29.49% and 32.18% | Population Tubulin-Different-Phenotype (%) [3]: 1.73% and 2.61% | Total Cell Count [3]: 434 and 175 | Population Apoptotic (%) [4]: 50% and 28.3% | Population Fragmented Nuclei (%) [4]: 4.05% and 5.47% | Population Healthy Nuclei (%) [4]: 49.22% and 53.12% | Population Hoechst High Intensity Objects (%) [4]: 0.62% and 0% | Population Membrane Permeable-Phenotype (%) [4]: 0.63% and 8.82% | Population Mitochondria Different-Phenotype (%) [4]: 0% and 8.82% | Population Mitotic Cells (%) [4]: 50% and 71.7% | Population Normal (%) [4]: 99.38% and 100% | Population Pyknosed Nuclei (%) [4]: 46.73% and 41.41% | Population Tubulin-Different-Phenotype (%) [4]: 1.27% and 1.47% | Total Cell Count [4]: 323 and 128 | Population Apoptotic (%) [5]: 63.69% and 70.59% | Population Fragmented Nuclei (%) [5]: 9.74% and 8.94% | Population Healthy Nuclei (%) [5]: 47.18% and 43.58% | Population Hoechst High Intensity Objects (%) [5]: 0% | Population Membrane Permeable-Phenotype (%) [5]: 1.63% and 6.41% | Population Mitotic Cells (%) [5]: 36.31% and 29.41% | Population Normal (%) [5]: 100% | Population Pyknosed Nuclei (%) [5]: 43.08% and 47.49% | Population Tubulin-Different-Phenotype (%) [5]: 6.52% and 2.56% | Total Cell Count [5]: 390 and 179 | Population Apoptotic (%) [6]: 70.56% and 84.62% | Population Fragmented Nuclei (%) [6]: 6.99% and 3.12% | Population Healthy Nuclei (%) [6]: 38.3% and 46.09% | Population Hoechst High Intensity Objects (%) [6]: 0% | Population Membrane Permeable-Phenotype (%) [6]: 2.38% and 6.78% | Population Mitotic Cells (%) [6]: 29.44% and 15.38% | Population Normal (%) [6]: 100% | Population Pyknosed Nuclei (%) [6]: 54.71% and 50.78% | Population Tubulin-Different-Phenotype (%) [6]: 10.32% and 5.08% | Total Cell Count [6]: 329 and 128
